Measurements as given in ChEMBL document CHEMBL5303300, “EUbOPEN Chemogenomics Library - Multiplex” (2023).
“And” between values parts separate entries of the source, which are not always exact repeats. Equal entries are not always repeated.

Tested on: U2OS
Experiment: Multiplex assay against U2OS
Format: toxicity, cell-based
Conditions: human, number of replicates 2
Procedure, shortened: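 Hoechst33342, BioTracker Green Microtubule Cytoskeleton Dye, MitoTracker Red and Annexin V Alexa Fluor 680 were added to live cells at seeding, and imaging on a CQ1 microscope at 37°C and 5% CO2 followed compound addition. Gating by CellPathfinder machine learning separated cells into Hoechst high-intensity objects or normal cells, then normal cells into healthy, pyknosed or fragmented nuclei, then pyknosed cells into mitotic or apoptotic. Per cents of healthy-nucleus cells are reported for the tubulin, mitochondrial-mass and membrane-permeability phenotypes.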

[1] = 12 h, 1 µM, compound concentration 1 uM
[2] = 12 h, 10 µM, compound concentration 10 uM
[3] = 24 h, 1 µM, compound concentration 1 uM
[4] = 24 h, 10 µM, compound concentration 10 uM
[5] = 48 h, 1 µM, compound concentration 1 uM
[6] = 48 h, 10 µM, compound concentration 10 uM

SMILES: CC(C)(C)c1cnc(CSc2cnc(NC(=O)C3CCNCC3)s2)o1 [BMS-387032]
- Population Apoptotic (%) [1]: 83% and 88%
- Population Healthy Nuclei (%) [1]: 60% and 73%
- Population Hoechst High Intensity Objects (%) [1]: 1% and 0%
- Population Membrane Permeable-Phenotype (%) [1]: 8% and 3%
- Population Mitochondria Different-Phenotype (%) [1]: 2% and 4%
- Population Mitotic Cells (%) [1]: 16% and 12%
- Population Normal (%) [1]: 98% and 100%
- Population Pyknosed Nuclei (%) [1]: 10% and 19%
- Population Tubulin-Different-Phenotype (%) [1]: 80% and 82%
- Total Cell Count [1]: 61 and 128
- Population Apoptotic (%) [2]: 85% and 65%
- Population Healthy Nuclei (%) [2]: 32% and 71%
- Population Hoechst High Intensity Objects (%) [2]: 0% and 1%
- Population Mitochondria Different-Phenotype (%) [2]: 7% and 11%
- Population Mitotic Cells (%) [2]: 14% and 35%
- Population Normal (%) [2]: 100% and 98%
- Population Pyknosed Nuclei (%) [2]: 17% and 22%
- Population Apoptotic (%) [3]: 66% and 94%
- Population Fragmented Nuclei (%) [3]: 22% and 9%
- Population Healthy Nuclei (%) [3]: 62% and 69%
- Population Hoechst High Intensity Objects (%) [3]: 1% and 0%
- Population Membrane Permeable-Phenotype (%) [3]: 8% and 1%
- Population Mitochondria Different-Phenotype (%) [3]: 5%
- Population Normal (%) [3]: 98% and 100%
- Population Pyknosed Nuclei (%) [3]: 15% and 21%
- Population Tubulin-Different-Phenotype (%) [3]: 75% and 77%
- Total Cell Count [3]: 60 and 163
- Population Apoptotic (%) [4]: 87% and 78%
- Population Healthy Nuclei (%) [4]: 32% and 41%
- Population Hoechst High Intensity Objects (%) [4]: 0%
- Population Mitochondria Different-Phenotype (%) [4]: 21% and 25%
- Population Mitotic Cells (%) [4]: 12% and 21%
- Population Normal (%) [4]: 100% and 99%
- Population Pyknosed Nuclei (%) [4]: 18% and 46%
- Population Tubulin-Different-Phenotype (%) [4]: 57% and 52%
- Population Apoptotic (%) [5]: 68% and 93%
- Population Fragmented Nuclei (%) [5]: 23% and 8%
- Population Healthy Nuclei (%) [5]: 55% and 66%
- Population Hoechst High Intensity Objects (%) [5]: 0%
- Population Mitochondria Different-Phenotype (%) [5]: 6% and 5%
- Population Normal (%) [5]: 100%
- Population Pyknosed Nuclei (%) [5]: 21% and 25%
- Population Tubulin-Different-Phenotype (%) [5]: 89% and 80%
- Total Cell Count [5]: 89 and 235
- Population Apoptotic (%) [6]: 84% and 94%
- Population Healthy Nuclei (%) [6]: 21% and 9%
- Population Hoechst High Intensity Objects (%) [6]: 0% and 4%
- Population Membrane Permeable-Phenotype (%) [6]: 80% and 41%
- Population Mitochondria Different-Phenotype (%) [6]: 40% and 52%
- Population Mitotic Cells (%) [6]: 15% and 5%
- Population Normal (%) [6]: 100% and 95%
- Population Pyknosed Nuclei (%) [6]: 27% and 75%
- Population Tubulin-Different-Phenotype (%) [6]: 50% and 76%

SMILES: O=C1Nc2ccc(C(=O)c3ccco3)cc2C1=Cc1cc(Cl)c(O)c(Cl)c1 [GW406108X]
- Population Apoptotic (%) [1]: 25% and 65%
- Population Fragmented Nuclei (%) [1]: 11% and 2%
- Population Healthy Nuclei (%) [1]: 76% and 87%
- Population Hoechst High Intensity Objects (%) [1]: 0%
- Population Membrane Permeable-Phenotype (%) [1]: 3% and 0%
- Population Mitochondria Different-Phenotype (%) [1]: 0%
- Population Mitotic Cells (%) [1]: 75% and 34%
- Population Normal (%) [1]: 100%
- Population Pyknosed Nuclei (%) [1]: 11% and 9%
- Population Tubulin-Different-Phenotype (%) [1]: 76% and 82%
- Population Apoptotic (%) [2]: 83% and 47%
- Population Fragmented Nuclei (%) [2]: 12% and 4%
- Population Healthy Nuclei (%) [2]: 69% and 85%
- Population Hoechst High Intensity Objects (%) [2]: 0%
- Population Membrane Permeable-Phenotype (%) [2]: 0% and 1%
- Population Mitochondria Different-Phenotype (%) [2]: 0%
- Population Normal (%) [2]: 100%
- Population Pyknosed Nuclei (%) [2]: 18% and 10%
- Population Tubulin-Different-Phenotype (%) [2]: 52% and 87%
- Population Apoptotic (%) [3]: 40% and 64%
- Population Fragmented Nuclei (%) [3]: 4% and 2%
- Population Healthy Nuclei (%) [3]: 85% and 88%
- Population Hoechst High Intensity Objects (%) [3]: 0%
- Population Membrane Permeable-Phenotype (%) [3]: 10% and 1%
- Population Mitochondria Different-Phenotype (%) [3]: 2% and 0%
- Population Mitotic Cells (%) [3]: 60% and 35%
- Population Normal (%) [3]: 100%
- Population Pyknosed Nuclei (%) [3]: 10% and 8%
- Population Tubulin-Different-Phenotype (%) [3]: 75% and 79%
- Population Apoptotic (%) [4]: 87% and 43%
- Population Fragmented Nuclei (%) [4]: 8% and 5%
- Population Healthy Nuclei (%) [4]: 73% and 82%
- Population Hoechst High Intensity Objects (%) [4]: 0%
- Population Membrane Permeable-Phenotype (%) [4]: 0% and 1%
- Population Mitochondria Different-Phenotype (%) [4]: 0%
- Population Normal (%) [4]: 100%
- Population Pyknosed Nuclei (%) [4]: 17% and 12%
- Population Tubulin-Different-Phenotype (%) [4]: 51% and 90%
- Population Apoptotic (%) [5]: 33% and 48%
- Population Fragmented Nuclei (%) [5]: 6% and 1%
- Population Healthy Nuclei (%) [5]: 79% and 89%
- Population Hoechst High Intensity Objects (%) [5]: 0%
- Population Membrane Permeable-Phenotype (%) [5]: 2% and 1%
- Population Mitochondria Different-Phenotype (%) [5]: 2% and 0%
- Population Mitotic Cells (%) [5]: 66% and 51%
- Population Normal (%) [5]: 100% and 99%
- Population Pyknosed Nuclei (%) [5]: 13% and 8%
- Population Tubulin-Different-Phenotype (%) [5]: 85% and 83%
- Population Apoptotic (%) [6]: 90% and 51%
- Population Fragmented Nuclei (%) [6]: 1% and 6%
- Population Healthy Nuclei (%) [6]: 79% and 83%
- Population Hoechst High Intensity Objects (%) [6]: 0%
- Population Membrane Permeable-Phenotype (%) [6]: 2%
- Population Mitochondria Different-Phenotype (%) [6]: 2% and 1%
- Population Normal (%) [6]: 100%
- Population Pyknosed Nuclei (%) [6]: 18% and 10%
- Population Tubulin-Different-Phenotype (%) [6]: 66% and 90%

SMILES: CC(C)N1CCN(Cc2cnc(-c3cc(-c4cccc5[nH]ccc45)cc4[nH]ncc34)o2)CC1 [NEMIRALISIB]
- Population Apoptotic (%) [1]: 42% and 80%
- Population Fragmented Nuclei (%) [1]: 12% and 2%
- Population Healthy Nuclei (%) [1]: 70% and 85%
- Population Hoechst High Intensity Objects (%) [1]: 0%
- Population Membrane Permeable-Phenotype (%) [1]: 0% and 1%
- Population Mitochondria Different-Phenotype (%) [1]: 3% and 0%
- Population Mitotic Cells (%) [1]: 57% and 20%
- Population Normal (%) [1]: 100% and 99%
- Population Pyknosed Nuclei (%) [1]: 17% and 11%
- Population Tubulin-Different-Phenotype (%) [1]: 53% and 72%
- Population Apoptotic (%) [2]: 69% and 57%
- Population Fragmented Nuclei (%) [2]: 13%
- Population Healthy Nuclei (%) [2]: 62% and 65%
- Population Hoechst High Intensity Objects (%) [2]: 0%
- Population Membrane Permeable-Phenotype (%) [2]: 15% and 8%
- Population Mitotic Cells (%) [2]: 30% and 42%
- Population Normal (%) [2]: 100%
- Population Pyknosed Nuclei (%) [2]: 24% and 20%
- Population Tubulin-Different-Phenotype (%) [2]: 18% and 30%
- Population Apoptotic (%) [3]: 60% and 80%
- Population Fragmented Nuclei (%) [3]: 4% and 3%
- Population Healthy Nuclei (%) [3]: 72% and 87%
- Population Hoechst High Intensity Objects (%) [3]: 0%
- Population Membrane Permeable-Phenotype (%) [3]: 0% and 1%
- Population Mitochondria Different-Phenotype (%) [3]: 0% and 2%
- Population Mitotic Cells (%) [3]: 40% and 19%
- Population Normal (%) [3]: 100% and 99%
- Population Pyknosed Nuclei (%) [3]: 22% and 9%
- Population Tubulin-Different-Phenotype (%) [3]: 59% and 78%
- Population Apoptotic (%) [4]: 33% and 60%
- Population Fragmented Nuclei (%) [4]: 10%
- Population Healthy Nuclei (%) [4]: 52% and 55%
- Population Hoechst High Intensity Objects (%) [4]: 2% and 0%
- Population Membrane Permeable-Phenotype (%) [4]: 4% and 8%
- Population Mitochondria Different-Phenotype (%) [4]: 36% and 43%
- Population Mitotic Cells (%) [4]: 66% and 39%
- Population Normal (%) [4]: 97% and 99%
- Population Pyknosed Nuclei (%) [4]: 37% and 34%
- Population Tubulin-Different-Phenotype (%) [4]: 32% and 33%
- Population Apoptotic (%) [5]: 47% and 70%
- Population Fragmented Nuclei (%) [5]: 4% and 3%
- Population Healthy Nuclei (%) [5]: 74% and 88%
- Population Hoechst High Intensity Objects (%) [5]: 0%
- Population Membrane Permeable-Phenotype (%) [5]: 1% and 2%
- Population Mitochondria Different-Phenotype (%) [5]: 1% and 0%
- Population Mitotic Cells (%) [5]: 52% and 29%
- Population Normal (%) [5]: 100%
- Population Pyknosed Nuclei (%) [5]: 20% and 8%
- Population Tubulin-Different-Phenotype (%) [5]: 81% and 76%
- Population Apoptotic (%) [6]: 60% and 67%
- Population Fragmented Nuclei (%) [6]: 23% and 8%
- Population Healthy Nuclei (%) [6]: 25% and 55%
- Population Hoechst High Intensity Objects (%) [6]: 3% and 2%
- Population Membrane Permeable-Phenotype (%) [6]: 12% and 11%
- Population Mitochondria Different-Phenotype (%) [6]: 37% and 35%
- Population Mitotic Cells (%) [6]: 39% and 32%
- Population Normal (%) [6]: 96% and 97%
- Population Pyknosed Nuclei (%) [6]: 51% and 35%
- Population Tubulin-Different-Phenotype (%) [6]: 25% and 38%
